Hits are enriched below; roughly 10% of the tested compounds scored in any of these assays.
WT yeast gro inh = growth inhibition of WT yeast, mitochondrial fusion screen; 2.1% of 190,000 active; AID 1362; inhibition, % at 10 µM; mitochondrial fusion phenotypic screen, WT strain; in the data active = inhibition above about 58%; tested in S. cerevisiae
PMI act = phosphomannose isomerase (human) activation. P34949. 0.005% of 190,000 active. purified human PMI, coupled resazurin fluorescence, 20 min; stronger effect = higher value; 1 = vehicle control, 0 substrate-free wells. AID 1214. activation factor at 20 µM;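 active = activation factor of 2 or more at 20 µM, relative to plate controls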
Target sequence (P34949 whole entry, looked up): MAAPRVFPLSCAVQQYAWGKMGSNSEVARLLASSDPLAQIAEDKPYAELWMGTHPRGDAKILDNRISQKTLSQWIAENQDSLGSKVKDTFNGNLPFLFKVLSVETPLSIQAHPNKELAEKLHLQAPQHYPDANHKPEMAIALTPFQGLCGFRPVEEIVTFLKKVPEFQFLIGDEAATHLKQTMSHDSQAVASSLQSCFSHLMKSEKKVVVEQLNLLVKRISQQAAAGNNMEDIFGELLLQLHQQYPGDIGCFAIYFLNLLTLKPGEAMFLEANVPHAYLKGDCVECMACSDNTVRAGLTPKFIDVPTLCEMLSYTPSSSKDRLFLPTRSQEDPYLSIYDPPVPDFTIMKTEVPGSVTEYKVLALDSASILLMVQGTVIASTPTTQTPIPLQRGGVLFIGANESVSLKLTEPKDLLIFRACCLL
PMI act satM6P = increases human PMI activity with near-saturating mannose 6-phosphate | coupled PMI enzyme assay, resazurin fluorescence, 20 min; stronger effect = higher value; 1 = untreated enzyme, 0 = substrate-free blank | activation factor at 20 µM | 0.34% of 190,000 active | AID 1216;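 active = activation factor of 2 or more at 20 µM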
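Test system: human phosphomannose isomerase with PGI, G6PDH, diaphorase coupling enzymes; Amount: PMI at 15 ng/mL final; Reagent: Mannose-6-phosphate 1.0 mM (near-saturating) plus 0.22 mM NADP+; Timing: 20 min, room temperature; Technique: resorufin fluorescence at Ex 544/Em 590 nm; Dosing: 20 µM single dose.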
L major viab = Leishmania major promastigote growth inhibition; 9% of 200,000 active; AID 1063; inhibition, % at 10 µM; Leishmania major promastigotes, resazurin fluorescence viability; in the data active = inhibition above about 50%;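 note: promastigotes grown with compound for 44 hours at 28 °C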
Diaph act CS = diaphorase activation or chemical reduction counter-screen; Diaphorase/resazurin coupled assay, resorufin fluorescence, 16 min; stronger effect = higher value; 1 = vehicle wells, 0 = NADH-free wells; AID 1229; activation factor at 20 µM; 0.005% of 190,000 active;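 active = diaphorase activity raised at least twofold by the compound at 20 µM; inactive = activation factor below 2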
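Test system: Clostridium kluyveri diaphorase, purified enzyme. Buffer or medium: 50 mM HEPES pH 7.4 buffer plus MgCl2 and Tween 20. Also added: 0.114 mM NADH and 0.1 mM resazurin, final amounts. Dosing: compound 20 µM once, DMSO 1%. Schedule: 16 min enzyme reaction, ambient temperature. Detection: fluorescence of resorufin, 544 nm excitation, 590 nm emission.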
An asterisk follows results filed as active; / = no result given.

SMILES | WT yeast gro inh | PMI act | PMI act satM6P | L major viab | Diaph act CS
CC1CCCN(Cc2nc3c(c(=O)n(C)c(=O)n3C)n2CC(N)=O)C1 (centres undefined) | 98* | 1.1 | 1.1 | -1 | 0.9
Cc1ccc(-n2c3c(c(=O)[nH]c2=O)C(C(F)(F)F)(C(F)(F)F)NC(=O)N3)cc1 | 1 | 1 | 1.1 | -2 | 1
COc1cc(CNCCc2ccc(F)cc2)ccc1OCc1ccc(Cl)nc1 | 16 | 1 | 1.1 | 100* | 1.1
Cc1ccc(NC(=O)CCOc2ccccc2C)cc1F | 4 | 0.8 | 0.9 | 2 | 0.8
CCc1ccc(N(C2C=CS(=O)(=O)C2)S(=O)(=O)c2ccccc2)cc1 (centres undefined) | -16 | 0.9 | 1 | 59* | 0.9
O=C(Nc1cccc([N+](=O)[O-])c1)c1cnccn1 | 7 | 1.1 | 1 | 65* | 0.9
Cc1ccc2nc(NC(=O)CN(C)S(=O)(=O)c3ccc(Br)s3)sc2c1 | 49 | 0.9 | 0.9 | 99* | 0.8
C/C(=N\NC(=S)NCc1ccccc1)c1ccc(C)o1 | 56 | 0.9 | 0.8 | -6 | 0.9
Cc1cccc(NC(=O)c2sc(Cl)nc2C)c1C | 13 | 1.2 | 1.2 | -2 | 1.1
COc1cc2[nH]c(=O)c(C(=O)NCCCN3CCCCC3)c(O)c2cc1OC | 9 | 0.9 | 0.8 | 94* | 1
S=C(Nc1ccccc1Cl)N(Cc1ccccc1)Cc1cccnc1 | -2 | 1 | 1 | 91* | 0.8
O=[N+]([O-])c1ccc(S(=O)(=O)CC(CN2CCCCC2)N2CCCCC2)cc1 (centres undefined) | 3 | 1 | 1 | 101* | 1.1
COc1cccc(NC(=S)N(CCCN2CCOCC2)C(C)c2cc3ccccc3o2)c1 (centres undefined) | -8 | 1.1 | 1.1 | 97* | 1
Cc1cc(-c2ccccc2)nc(Cl)c1C#N | 2 | 1.2 | 1.2 | 70* | 1
Cc1cc([N+](=O)[O-])nn1CCCC(=O)NC1CCCCC1 | -2 | 1.1 | 1.1 | -5 | 1
Cc1nc2c(-c3ccccc3)c(C)nn2c(C)c1CCC(=O)NC(C)CCc1ccco1 (centres undefined) | 5 | 0.9 | 0.9 | 100* | 0.7
Cc1c(Nc2cc(N3CCOCC3)c3nonc3c2[N+](=O)[O-])c(=O)n(-c2ccccc2)n1C | -1 | 0.8 | 0.7 | 5 | 0.9
COc1ccc(C(=O)CSc2nnnn2Cc2ccccc2)cc1 | -2 | 1 | 1 | -8 | 1
CO/N=C(\Cn1ncc(N2CCCC2)c(Br)c1=O)c1ccc(Cl)cc1 | 5 | 0.9 | 0.9 | 71* | 0.9
O=C(COc1ccccc1)Nc1ccncc1 | 5 | 0.9 | 0.9 | 15 | 0.8
CC1(C)CC(=O)C=C(N2CCN(C3=CC(=O)CC(C)(C)C3)CC2)C1 | / | 1 | 1.1 | / | 1
CCNc1nc(NC(C)(C)C)nc(N(CC)n2cnnc2)n1 | -1 | 1.1 | 1.1 | 2 | 1
COCCCNC(=O)Cn1c(=O)n(CCCCCC(=O)Nc2ccccc2)c(=O)c2sccc21 | -1 | 0.9 | 1.1 | 50* | 1
C=C(C)Cn1c(N2CCC(Cc3ccccc3)CC2)nc2c1c(=O)[nH]c(=O)n2C | 40 | 0.9 | 1 | 78* | 0.9
Clc1ccccc1Nc1nc(-c2cccnc2)cs1 | 11 | / | / | 24 | /
SMILES | WT yeast gro inh | PMI act | PMI act satM6P | L major viab | Diaph act CS
CN(C)c1ccc(/C=C/c2ccc3ccccc3[n+]2C)cc1 | 87 | 0.7 | 1 | 100* | 1.1
COc1ccc(NC(=O)N(C2CCCCC2)C(C)c2ccco2)c(OC)c1 (centres undefined) | 15 | 0.9 | 0.8 | 40 | 0.8
Cc1c(C(=O)NCc2ccc3c(c2)OCO3)cccc1[N+](=O)[O-] | -10 | 0.9 | 1 | -2 | 0.9
C/C(=N\Nc1ccccc1)c1c(O)cc(C)oc1=O | 12 | 1.9 | 2.6* | -3 | 0.9
Cc1ccc(N2CC(O)=C(c3nc4ccccc4c(=O)[nH]3)C2=N)cc1C | 2 | 0.9 | 1 | 18 | 0.8
COCCN(C(=O)CCc1ccccc1OC)c1nnc(-c2cccnc2)s1 | 12 | 1.1 | 1.1 | 15 | 0.8
O=[N+]([O-])/C(C(Cl)=C(Cl)Cl)=C(/NC1CC1)Sc1ccccc1 | -6 | 1 | 1.1 | 0 | 0.9
CCOC(=O)c1c(NC(=O)C2=C(C)NC(=S)NC2c2ccc(F)cc2F)sc(C)c1C (centres undefined) | 33 | 0.8 | 0.9 | 27 | 0.8
O=C(CC1S/C(=N/N=C/c2ccco2)NC1=O)Nc1cccc(Cl)c1Cl (centres undefined) | 3 | 1.2 | 1.2 | 15 | 1
O=C(CSC1=NC2(CCCCCC2)N=C1c1ccccc1)Nc1ccc2c(c1)OCCO2 | 58* | 0.8 | 0.8 | 17 | 0.8
O=C(COC(=O)/C=C/C(=O)OCC(=O)NC12CC3CC(CC(C3)C1)C2)NC12CC3CC(CC(C3)C1)C2 | -11 | 0.9 | 0.9 | -2 | 0.9
CCOC(=O)C(=O)C1=C(N2CCOCC2)/C(=C\c2ccc(F)cc2)CC1 | 2 | 1 | 0.9 | 71* | 0.8
COc1ccc(CNC(=O)C(c2ccc(C)o2)N(Cc2cccs2)C(=O)Cc2cccs2)cc1 (centres undefined) | 7 | 1 | 0.9 | 87* | 0.9
COc1cccc(C2CC(c3cccs3)=NN2C(=S)Nc2ccccc2)c1OC (centres undefined) | 1 | 1 | 1 | 65* | 0.9
COc1cccc(NC(=O)CCSc2ccc(C)cc2)c1 | -2 | 1 | 1 | -3 | 0.9
CCOC(=O)c1[nH]c(C)c(C(=O)OCC(=O)N2CC(=O)Nc3ccccc32)c1C | 2 | 0.8 | 0.9 | -3 | 0.9
C#CCNC(=O)C1=C[C@@H](C(C)(C)C)C[C@@H](OCc2ccc(CO)cc2)O1 | -9 | 0.9 | 0.9 | 98* | 0.7
Fc1cccc(C2NC(=S)NC3=C2N2CCC3CC2)c1 (centres undefined) | 5 | 0.9 | 1 | -4 | 0.9
N=c1n(CCO)c2ccccc2n1Cc1ccc(Cl)cc1 | -3 | 0.9 | 0.9 | 9 | 0.8
OC(CSc1ccccc1Cl)CN1CCN(c2ccccc2F)CC1 (centres undefined) | 46 | 0.9 | 0.9 | 64* | 0.7
CCOC(=O)c1[nH]c(C)c(C(=O)OCC(=O)N(C)C2CCS(=O)(=O)C2)c1C (centres undefined) | -7 | 1 | 1 | -1 | 0.9
CC(=O)N1CCCc2cc(S(=O)(=O)N3CCc4ccccc4C3)ccc21 | -8 | 0.9 | 0.9 | 98* | 0.9
O=C(c1ccccn1)N(Cc1ccco1)C1(C(=O)NC2CCCC2)CCCCC1 | 13 | 1 | 1 | 4 | 1
Cc1nnc(SCC2=C(C(=O)O)N3C(=O)C(NC(=O)C(C)n4nc(C(F)(F)F)cc4C)C3SC2)s1 (centres undefined) | -3 | 1 | 1 | -4 | 1
O=C(CN1CCN(c2ncc(C(F)(F)F)cc2Cl)CC1)N1CCN(c2ncc(C(F)(F)F)cc2Cl)CC1 | 73* | 0.9 | 1 | 50* | 0.8
COc1ccccc1/C=C/C(=O)c1cc(Br)ccc1OC(=O)c1ccco1 | / | / | / | 60* | /

Assay outcomes: PubChem, several laboratories
